Series [1] addresses T1, Cytochrome P450 26A1 (Homo sapiens, UniProt O43174).
T1 sequence (O43174 whole entry): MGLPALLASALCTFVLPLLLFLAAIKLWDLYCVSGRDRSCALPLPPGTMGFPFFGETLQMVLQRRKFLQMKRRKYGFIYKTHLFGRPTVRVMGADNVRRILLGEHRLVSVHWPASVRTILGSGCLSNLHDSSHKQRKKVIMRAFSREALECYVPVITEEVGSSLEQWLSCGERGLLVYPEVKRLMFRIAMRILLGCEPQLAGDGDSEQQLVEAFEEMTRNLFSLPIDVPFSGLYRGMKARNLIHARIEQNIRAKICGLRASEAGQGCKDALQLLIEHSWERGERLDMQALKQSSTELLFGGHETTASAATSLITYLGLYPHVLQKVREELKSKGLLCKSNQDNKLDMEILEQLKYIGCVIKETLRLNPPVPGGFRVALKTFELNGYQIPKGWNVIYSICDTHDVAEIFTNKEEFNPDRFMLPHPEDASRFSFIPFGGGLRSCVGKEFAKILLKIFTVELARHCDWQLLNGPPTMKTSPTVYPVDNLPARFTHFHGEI
Description: Inhibition of CYP26 expressed in human T47D cell line.

The target of series [2] is Cytochrome P450 3A4 (Homo sapiens, UniProt P08684).
Sequence of Cytochrome P450 3A4 (P08684 whole entry): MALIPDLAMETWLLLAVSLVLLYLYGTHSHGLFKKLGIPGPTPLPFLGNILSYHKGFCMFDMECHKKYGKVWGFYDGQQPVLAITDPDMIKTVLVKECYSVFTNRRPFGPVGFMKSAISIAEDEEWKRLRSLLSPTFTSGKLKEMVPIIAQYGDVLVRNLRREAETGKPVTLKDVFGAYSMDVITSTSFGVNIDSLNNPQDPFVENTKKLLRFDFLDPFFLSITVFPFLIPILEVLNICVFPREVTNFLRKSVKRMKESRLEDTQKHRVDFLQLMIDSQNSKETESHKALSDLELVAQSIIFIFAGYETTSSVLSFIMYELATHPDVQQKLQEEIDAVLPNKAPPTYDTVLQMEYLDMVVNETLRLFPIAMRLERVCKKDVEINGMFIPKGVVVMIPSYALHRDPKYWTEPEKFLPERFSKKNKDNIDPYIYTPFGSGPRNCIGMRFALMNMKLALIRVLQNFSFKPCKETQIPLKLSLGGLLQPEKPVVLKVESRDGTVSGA
Series [3] deals with T47D. The experiment in a line: Activity against human T47D cell line. It is filed as functional.
A short description of series [4]: Bioavailability in CD1 mouse. The conditions noted are these: in vivo.
For series [5], the target named is T2, Cytochrome P450 1A2 (Homo sapiens, UniProt P05177).
T2 sequence (P05177 whole entry): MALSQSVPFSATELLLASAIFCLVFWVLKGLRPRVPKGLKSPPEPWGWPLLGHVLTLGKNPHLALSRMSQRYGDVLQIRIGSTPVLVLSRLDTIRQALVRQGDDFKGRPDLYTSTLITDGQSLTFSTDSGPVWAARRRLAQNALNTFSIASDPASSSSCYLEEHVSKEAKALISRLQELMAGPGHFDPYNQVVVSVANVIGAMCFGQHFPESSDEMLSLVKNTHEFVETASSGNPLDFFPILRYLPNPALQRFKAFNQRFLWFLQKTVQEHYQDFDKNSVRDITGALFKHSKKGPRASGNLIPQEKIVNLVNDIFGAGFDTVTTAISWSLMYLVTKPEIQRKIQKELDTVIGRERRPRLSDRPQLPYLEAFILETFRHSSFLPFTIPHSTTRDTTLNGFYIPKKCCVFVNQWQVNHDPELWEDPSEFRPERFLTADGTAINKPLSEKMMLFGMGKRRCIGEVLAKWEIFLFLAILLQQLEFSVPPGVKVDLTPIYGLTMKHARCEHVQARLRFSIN

For series [6], the target named is Cytochrome P450 2D6 (Homo sapiens, UniProt P10635).
Sequence of Cytochrome P450 2D6 (P10635 whole entry): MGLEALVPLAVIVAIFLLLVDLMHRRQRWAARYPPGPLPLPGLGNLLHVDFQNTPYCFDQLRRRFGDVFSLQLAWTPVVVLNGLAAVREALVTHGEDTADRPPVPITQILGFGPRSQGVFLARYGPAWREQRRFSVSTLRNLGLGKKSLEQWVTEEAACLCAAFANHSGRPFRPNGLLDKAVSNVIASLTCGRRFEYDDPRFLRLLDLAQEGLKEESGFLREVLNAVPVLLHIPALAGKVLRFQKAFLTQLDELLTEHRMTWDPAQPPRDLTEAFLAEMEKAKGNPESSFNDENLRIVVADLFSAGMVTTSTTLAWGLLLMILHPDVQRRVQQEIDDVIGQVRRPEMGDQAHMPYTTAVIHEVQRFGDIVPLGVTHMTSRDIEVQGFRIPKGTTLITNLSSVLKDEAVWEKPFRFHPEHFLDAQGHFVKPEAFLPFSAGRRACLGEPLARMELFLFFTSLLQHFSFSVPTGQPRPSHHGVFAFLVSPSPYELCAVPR
Series [7] addresses Cytochrome P450 2C9 (Homo sapiens, UniProt P11712).
Series [8] is filed under the species Mus musculus. The settings on record: in vivo, po, 5 mg/kg.
The nature of series [9]: in vivo. The settings on record: CD1, mouse, po, 5 mg/kg.
The nature of series [10]: in vivo. The settings on record: CD1, mouse, iv, 1 mg/kg.
A short description of series [11]: Plasma concentration in CD1 mouse at 5 mg/kg, po after 2 hrs co-administered with 3-[6-(2-dimethylamino- 1-imidazol-1-yl-propyl)-naphthalen-2-yloxy]- 2,2-dimethyl-propionic acid at 10 mg/kg, po. Format: ADME, organism-based. Put shortly:
(§1)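 Female CD-1 mice, about six weeks old, got atRA at 5 mg/kg by gavage (0.5 mg/mL in 1.5% v/v DMSO/safflower oil, 10 mL/kg). This was given immediately before the inhibitor at 10 mg/kg orally in water for injection. Three mice per timepoint gave cardiac EDTA blood. Plasma was acetonitrile-precipitated, and atRA was read by HPLC-UV against blank mouse plasma standards. AUC came from noncompartmental analysis of median values.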

The nature of series [12]: Plasma concentration in CD1 mouse at 5 mg/kg, po after 8 hrs co-administered with 3-[6-(2-dimethylamino- 1-imidazol-1-yl-propyl)-naphthalen-2-yloxy]- 2,2-dimethyl-propionic acid at 10 mg/kg, po. It is filed as ADME, organism-based. Put shortly:
as §1

Series [13] has as its system Mus musculus. Description: AUC(0-tz) in CD1 mouse at 5 mg/kg, po co-administered with 3-[6-(2-dimethylamino- 1-imidazol-1-yl-propyl)-naphthalen-2-yloxy]- 2,2-dimethyl-propionic acid at 10 mg/kg, po. Format: ADME, organism-based, Plasma. The conditions noted are these: in vivo. Put shortly: as §1
Series [14] can be described thus: Plasma concentration in CD1 mouse at 5 mg/kg, po after 2 hrs co-administered with 3-[6-(2-dimethylamino- 1-imidazol-1-yl-butyl)-naphthalen-2-yloxy]- 2,2-dimethyl-propionic acid at 10 mg/kg, po. Format: ADME, organism-based. Put shortly:
as §1

Series [15] can be described thus: Plasma concentration in CD1 mouse at 5 mg/kg, po after 8 hrs co-administered with 3-[6-(2-dimethylamino- 1-imidazol-1-yl-butyl)-naphthalen-2-yloxy]- 2,2-dimethyl-propionic acid at 10 mg/kg, po. Format: ADME, organism-based. Put shortly:
as §1

Series [16] has as its system Mus musculus. The experiment in a line: AUC(0-tz) in CD1 mouse at 5 mg/kg, po co-administered with 3-[6-(2-dimethylamino- 1-imidazol-1-yl-butyl)-naphthalen-2-yloxy]- 2,2-dimethyl-propionic acid at 10 mg/kg, po. Format: ADME, organism-based, Plasma. The settings on record: in vivo. Put shortly:
as §1

Series [17] can be described thus: Plasma concentration in CD1 mouse at 5 mg/kg, po after 2 hrs. It is filed as ADME, organism-based. More on the design: dose 5 mg/kg, route oral. Put shortly:
(§2)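 Female CD-1 mice, about six weeks old, got atRA by oral gavage at 10 mL/kg (5 mg/kg), from a 0.5 mg/mL solution in 1.5% v/v DMSO in safflower oil. Three mice per timepoint gave terminal cardiac blood in EDTA.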

The nature of series [18]: Plasma concentration in CD1 mouse at 5 mg/kg, po after 8 hrs. It is filed as ADME, organism-based. Further details: dose 5 mg/kg, route oral. Put shortly: as §2
Series [19] deals with Mus musculus. Description: AUC(0-tz) in CD1 mouse at 5 mg/kg, po. It is filed as ADME, organism-based, Plasma. More on the design: dose 5 mg/kg, route oral. The conditions noted are these: in vivo. Put shortly: as §2

Broadly, the IC50 is the point on the concentration scale where inhibition reaches its midpoint. The low end stands for greater potency, the high end for weaker potency. The term bioavailability denotes the share of a dose that reaches the circulation, judged against a reference dose that is usually intravenous. A lower bioavailability goes with little systemic uptake. For orientation: AUC means concentration integrated over time. A word on the Cmax: it is the highest concentration seen after dosing. For orientation: half-life means how long it takes for the measured level to halve. The low end stands for rapid decline, the high end for slow decline.

Sequence of Cytochrome P450 2C9 (P11712 whole entry): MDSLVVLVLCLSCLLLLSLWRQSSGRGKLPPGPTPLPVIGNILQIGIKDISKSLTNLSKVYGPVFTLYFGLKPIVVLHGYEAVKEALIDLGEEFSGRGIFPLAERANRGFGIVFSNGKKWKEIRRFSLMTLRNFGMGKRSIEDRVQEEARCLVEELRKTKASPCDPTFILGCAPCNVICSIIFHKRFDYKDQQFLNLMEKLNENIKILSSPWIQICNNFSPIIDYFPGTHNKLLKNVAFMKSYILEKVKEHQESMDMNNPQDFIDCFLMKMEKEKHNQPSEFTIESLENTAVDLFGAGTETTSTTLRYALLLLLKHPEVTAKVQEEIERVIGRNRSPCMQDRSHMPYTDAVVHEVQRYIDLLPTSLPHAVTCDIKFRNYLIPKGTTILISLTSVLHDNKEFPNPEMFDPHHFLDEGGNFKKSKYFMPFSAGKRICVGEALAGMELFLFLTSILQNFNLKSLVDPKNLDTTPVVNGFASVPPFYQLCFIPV

On to `CN(C)C[C@@H](c1ccc2cc(OCC(C)(C)C(=O)O)ccc2c1)n1ccnc1`, for which, in [1], the midpoint of inhibition, the IC50, lay at 403 nM. That is a sub-micromolar value.

Turning to `CCCCN(C)[C@H](C)[C@@H](c1ccc2cc(OCC(C)(C)C(=O)O)ccc2c1)n1ccnc1`, in [1], 60 nM corresponded to half-maximal inhibition (IC50).

As to `CCN(CC)[C@H](C)[C@@H](c1ccc2cc(OCC3(C(=O)O)CCCC3)ccc2c1)n1ccnc1`, the values for the IC50 in series [1] and in series [2] were 1.4 nM and 1010 nM, respectively.

Turning to `C[C@H]([C@@H](c1ccc2cc(OCC3(C(=O)O)CC3)ccc2c1)n1ccnc1)N(C)C`, the IC50 worked out at 34.7 nM in series [1] and 7500 nM in [2].

Take `CC(C)N(C)[C@H](C)[C@@H](c1ccc2cc(OCC3(C(=O)O)CCCC3)ccc2c1)n1ccnc1`: the half-inhibitory concentration (IC50) in series [1] stood at 1.6 nM; in series [2] it was 800 nM.

For `C[C@H]([C@@H](c1ccc2cc(OCC3(C(=O)O)CCC3)ccc2c1)n1ccnc1)N(C)C`, the IC50 was 40 nM in [1] and 7000 nM in series [2].

Regarding `C[C@H]([C@@H](c1ccc2cc(OCC(C)(C)C(=O)O)ccc2c1)n1ccnc1)N(C)C1CCCCC1`, half-maximal inhibition in series [1] (IC50) required 125 nM.

Compound `CC(C)N(C)[C@H](C)[C@@H](c1ccc2cc(OCC(C)(C)C(=O)O)ccc2c1)n1ccnc1` came in with an IC50 in series [1] of 3 nM.

Consider `C[C@H]([C@@H](c1ccc2cc(OCC3(C(=O)O)CCCCC3)ccc2c1)n1ccnc1)N(C)C`, for which the IC50 in series [1] was 11.2 nM; in series [2], 8000 nM; in series [5], greater than 5000 nM; in series [6], greater than 5000 nM; in series [7], greater than 5000 nM. Besides, in series [3], the Activity was less than 100 nM. For the same compound, the bioavailability in series [4] is 99%. For the same compound, in series [8], the AUC stood at 17500 ng·h/mL. In series [9], this compound registered a Cmax of 23 µM. Besides, the half-life in series [10] is 2.46 h.

For the compound `CCN(C)[C@H](C)[C@@H](c1ccc2cc(OCC3(C(=O)O)CCCC3)ccc2c1)n1ccnc1`, the half-maximal inhibitory concentration (IC50) is 4.2 nM in series [1]; 2300 nM in series [2]; greater than 5000 nM in series [5]; greater than 5000 nM in series [6]; greater than 5000 nM in [7]. In series [3], this compound showed an Activity of less than 100 nM. The bioavailability in [4] is 99%. This compound also gave an AUC in series [8] of 18900 ng·h/mL. Moreover, the Cmax in series [9] turned out to be 13 µM. Moreover, in series [10], the half-life is 7.1 h.

In series [3], `C[C@H]([C@@H](c1ccc2cc(OCC(C)(C)C(=O)O)ccc2c1)n1ccnc1)N(C)C` returned an Activity of 125 nM.

For `CCN(CC)[C@H](C)[C@@H](c1ccc2cc(OCC(C)(C)C(=O)O)ccc2c1)n1ccnc1`, the IC50 in series [1] amounted to 5 nM.

On to `C[C@H]([C@@H](c1ccc2cc(OCC(C)(C)C(=O)O)ccc2c1)n1ccnc1)N1CCOCC1`, for which the IC50 in [1] was 34 nM; in series [2], 2150 nM.

With `CC[C@H]([C@@H](c1ccc2cc(OCC(C)(C)C(=O)O)ccc2c1)n1ccnc1)N(C)C`, the IC50 in [1] was 1.3 nM; in [5] it was greater than 5000 nM; in [6], greater than 5000 nM; in series [7], greater than 5000 nM. The compound further yielded an Activity in series [3] of less than 5 nM. This compound also had a bioavailability in series [4] of 73%. In series [8], this compound gave an AUC of 5430 ng·h/mL. The highest level in series [9] (Cmax) was 6.7 µM. Moreover, the half-life in series [10] is 2.76 h.

With `C[C@H]([C@@H](c1ccc2cc(OCC(C)(C)C(=O)O)ccc2c1)n1ccnc1)N1CCCC1`, the half-maximal inhibitory concentration (IC50) in series [1] came to 583 nM.

In [1], `CCN(C)[C@H](C)[C@@H](c1ccc2cc(OCC(C)(C)C(=O)O)ccc2c1)n1ccnc1` had an IC50 of 9 nM.

With `C[C@H]([C@@H](c1ccc2cc(OCC3(C(=O)O)CCCC3)ccc2c1)n1ccnc1)N(C)C`, the IC50 was 7.3 nM in [1]; 8200 nM in series [2]; greater than 5000 nM in series [5]; greater than 5000 nM in [6]; greater than 5000 nM in series [7]. Also, the Activity in series [3] is listed as less than 100 nM. This compound displayed a bioavailability in series [4] of 77%. Besides, the AUC in series [8] was found to be 5800 ng·h/mL. Also, the highest level in [9] (Cmax) was 5.5 µM. This compound had a half-life in [10] of 2.49 h.

On to `CCC(CC)(COc1ccc2cc([C@H]([C@@H](C)N(C)C)n3ccnc3)ccc2c1)C(=O)O`, for which, in series [1], 37 nM corresponded to half-maximal inhibition (IC50).

For `C[C@H]([C@@H](c1ccc2cc(OCC3(C(=O)O)CCOCC3)ccc2c1)n1ccnc1)N(C)C`, the half-inhibitory concentration (IC50) in [1] is 46.7 nM; in [2], greater than 20000 nM.

The compound `CN(C)C(C)(C)[C@@H](c1ccc2cc(OCC(C)(C)C(=O)O)ccc2c1)n1ccnc1` registered an IC50 in series [1] of 26 nM.

Turning to `CC1=C(/C=C/C(C)=C/C=C/C(C)=C/C(=O)O)C(C)(C)CCC1` [TRETINOIN], the concentration at 2 h in series [11] came to 6.66 µM; in [14] it was 7.72 µM; in [17], 5.24 µM. Further, the concentration at 8 h in series [12] was 0.04 µM; in [15], 2.73 µM; in series [18] it was less than 0.01 µM. Moreover, the AUC in series [13] was determined as 6470 ng·h/mL; in [16] it was 9900 ng·h/mL; in [19], 1690 ng·h/mL.

The record behind these values is ChEMBL document CHEMBL1147708 (Bioorg Med Chem Lett, 2006).
